The record followed here is ChEMBL document CHEMBL2046270, “The cis-4-amino-L-proline residue as a scaffold for the synthesis of cyclic and linear endomorphin-2 analogues” (J Med Chem, 2012).

For assay [1], the target named is Delta-type opioid receptor (Homo sapiens, UniProt P41143). Description: Displacement of [3H]-DPDPE from human delta opioid receptor expressed in HN9.10 cells after 3 hrs by scintillation counting. It is filed as cell-based. Put shortly: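 Membranes from transfected HN9.10 cells expressing MOR or DOR, in 50 mM Tris pH 7.4 with bacitracin, bestatin, captopril, PMSF, BSA. 50 μg membrane with 10 concentrations of test compound and 1.0 nM [3H]DAMGO (MOR) or [3H]DPDPE (DOR); nonspecific with 10 μM naloxone. 25 °C, 3 h, duplicate; GF/B filtration, scintillation counting; Ki by Cheng–Prusoff.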

For assay [2], the target named is Kappa-type opioid receptor (Homo sapiens, UniProt P41145). The assay can be described thus: Displacement of [3H]-U69593 from human kappa opioid receptor expressed in CHO cells after 60 mins by scintillation counting. In kind it is cell-based. A digest of the protocol: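 Recombinant CHO cell membranes incubated 60 min at room temperature with 3 nM [3H]U69593 and varying ligand concentrations; nonspecific binding with 10 μM naloxone. Rapid filtration, liquid scintillation counting. Ki by Cheng–Prusoff; four independent experiments, each in duplicate.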
A general note: In a radioligand displacement assay an active substance lowers the binding of a labelled ligand.

Assay [3] concerns the target Mu-type opioid receptor (Cavia porcellus) (UniProt P97266). Description: Agonist activity at mu opioid receptor in Hartley guinea pig ileum assessed as inhibition of electrically-stimulated muscle contraction at 1 uM after 3 mins. It is filed as functional, tissue-based. A digest of the protocol: (§1)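 Transmurally stimulated tissue (0.1 Hz; 2.0 ms pulses MVD, 0.4 ms GPI; supramaximal voltage) from male ICR mice (25−30 g) or male Hartley guinea pigs (150−400 g; ileum longitudinal muscle-myenteric plexus), in 37 °C oxygenated Krebs bicarbonate (Mg-free for MVD), tension 0.5 g MVD / 1 g GPI. Agonist in contact 3 min, then washout; percent inhibition of contraction at single concentration.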

For assay [4], the target named is Delta-type opioid receptor (Mus musculus) (UniProt P32300). Description: Agonist activity at delta opioid receptor in ICR mouse vas deferens assessed as inhibition of electrically-stimulated muscle contraction at 1 uM after 3 mins. It is filed as functional, tissue-based. Put shortly: as §1
Sequence of Delta-type opioid receptor (Mus musculus) (P32300 whole entry): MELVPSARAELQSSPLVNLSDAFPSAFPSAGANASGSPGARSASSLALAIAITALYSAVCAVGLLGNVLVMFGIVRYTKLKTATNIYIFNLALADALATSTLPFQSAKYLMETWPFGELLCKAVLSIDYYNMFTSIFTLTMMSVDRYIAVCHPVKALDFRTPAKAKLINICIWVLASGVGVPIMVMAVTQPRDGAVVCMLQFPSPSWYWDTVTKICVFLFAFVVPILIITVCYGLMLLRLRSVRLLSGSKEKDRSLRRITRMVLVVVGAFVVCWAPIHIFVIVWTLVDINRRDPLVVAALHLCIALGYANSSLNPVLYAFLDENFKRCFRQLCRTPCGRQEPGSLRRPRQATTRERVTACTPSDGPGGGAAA

Sequence of Kappa-type opioid receptor (P41145 whole entry): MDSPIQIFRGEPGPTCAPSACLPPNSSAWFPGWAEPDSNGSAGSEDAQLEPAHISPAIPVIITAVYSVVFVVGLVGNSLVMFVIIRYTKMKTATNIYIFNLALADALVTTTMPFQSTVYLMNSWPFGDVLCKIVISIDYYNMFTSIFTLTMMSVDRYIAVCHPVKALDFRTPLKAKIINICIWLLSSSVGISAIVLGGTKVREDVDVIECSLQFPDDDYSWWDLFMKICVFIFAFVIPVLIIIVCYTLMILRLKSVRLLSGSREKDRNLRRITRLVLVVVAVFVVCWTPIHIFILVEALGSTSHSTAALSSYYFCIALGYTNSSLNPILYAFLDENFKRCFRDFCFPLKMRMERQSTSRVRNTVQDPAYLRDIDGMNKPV
Sequence of Delta-type opioid receptor (P41143 whole entry): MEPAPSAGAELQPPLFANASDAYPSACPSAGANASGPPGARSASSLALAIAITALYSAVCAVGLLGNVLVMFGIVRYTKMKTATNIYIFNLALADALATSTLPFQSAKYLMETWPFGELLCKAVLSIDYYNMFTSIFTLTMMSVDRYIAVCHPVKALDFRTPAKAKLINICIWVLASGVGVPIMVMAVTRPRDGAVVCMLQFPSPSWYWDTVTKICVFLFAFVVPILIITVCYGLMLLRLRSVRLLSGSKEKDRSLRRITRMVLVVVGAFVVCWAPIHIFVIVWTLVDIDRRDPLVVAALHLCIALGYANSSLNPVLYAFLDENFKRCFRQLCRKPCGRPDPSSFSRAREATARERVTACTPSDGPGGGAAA
Sequence of Mu-type opioid receptor (Cavia porcellus) (P97266 whole entry): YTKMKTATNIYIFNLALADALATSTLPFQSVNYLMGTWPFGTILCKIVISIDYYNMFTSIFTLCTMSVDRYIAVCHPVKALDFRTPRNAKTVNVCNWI

As a reminder, the inhibition is how much of the control response was suppressed. Turning to `N[C@@H](Cc1ccc(O)cc1)C(=O)N1C[C@@H]2C[C@H]1C(=O)N[C@@H](Cc1ccccc1)C(=O)N[C@@H](Cc1ccccc1)C(=O)N2`, the Ki entry in assay [1] and in assay [2] was “Not Active” each time. For the same compound, the inhibition in assay [3] is 1.4%; in assay [4] it was 0%.
As for `Br.N[C@H]1C[C@@H](C(=O)N[C@@H](Cc2ccccc2)C(=O)N[C@@H](Cc2ccccc2)C(=O)O)N(C(=O)[C@@H](N)Cc2ccc(O)cc2)C1`, the Ki result in assay [2] is reported as “Not Active”. The inhibition in assay [3] worked out at 0%; in assay [4], 3.6%.
For `Br.NC(=O)[C@H](Cc1ccccc1)NC(=O)[C@H](Cc1ccccc1)NC(=O)[C@@H]1C[C@H](N)CN1C(=O)[C@@H](N)Cc1ccc(O)cc1`, the Ki entry in assay [1] and in assay [2] was “Not Active” throughout. In assay [4], the inhibition was determined as 20%.
